Measured values taken from paper PMC7563999 (Acta Pharmaceutica Sinica. B, 2020).
Several values for one entry are separate records, joined by “and”; a condition that tells them apart may be missing. Equal entries are not always repeated. Entries after “also recorded” stand apart in the source; their conditions may differ.

How the values were obtained:
α1A-AR = molecular target: T1, α1A-AR (Homo sapiens, UniProt P35348); test: Western blot analysis of α1A-AR level in α1A-AR stably transfected HEK293 cells; assay type: cell-based; conditions: for DC50: read-out: DC50 (concentration required for 50% protein degradation) of α1A-AR, α1A-AR stably transfected HEK293 cells, 12 h, Western blot; for effect on α1A-AR level (Western blot, in words): α1A-AR HEK293 cells, indicated concentrations 12 h, 3 μmol/L for indicated time
T1 sequence (P35348 1-466): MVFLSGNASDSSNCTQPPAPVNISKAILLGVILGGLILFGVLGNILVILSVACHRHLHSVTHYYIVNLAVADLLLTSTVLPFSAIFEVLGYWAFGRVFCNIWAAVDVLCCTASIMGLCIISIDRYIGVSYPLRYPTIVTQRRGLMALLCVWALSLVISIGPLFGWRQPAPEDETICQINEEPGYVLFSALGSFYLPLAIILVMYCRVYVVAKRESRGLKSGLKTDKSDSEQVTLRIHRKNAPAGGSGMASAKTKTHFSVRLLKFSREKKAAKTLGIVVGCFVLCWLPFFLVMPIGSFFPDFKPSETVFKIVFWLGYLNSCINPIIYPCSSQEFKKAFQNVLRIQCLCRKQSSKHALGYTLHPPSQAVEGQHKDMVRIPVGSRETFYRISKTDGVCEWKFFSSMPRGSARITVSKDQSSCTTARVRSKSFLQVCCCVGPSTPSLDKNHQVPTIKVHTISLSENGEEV

PC-3 cells = test: CCK-8 antiproliferation assay on PC-3 cells; assay type: cell-based; conditions: for antiproliferation activity on PC-3 cells (in words): 1–100 μmol/L, 48 h; for IC50: Homo sapiens, PC-3, 48 h, read-out: antiproliferative activity IC50
In short: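 PC-3 cells in RPMI-1640 with 10% FBS, 37 °C, 5% CO2. Seeded at 5000 cells/well, left 24 h, then exposed to test compound for 48 h; controls received DMSO only. CCK-8 reagent (WST-8/PMS) was added for 1 h at 37 °C and absorbance read at 450 nm. Viability was calculated against untreated-cell and cell-free blank wells.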

[1] = system: PC-3 derived prostate cancer xenografts; test: PC-3 tumor xenograft model in nude mice; assay type: in vivo; conditions: 50 mg/kg daily intraperitoneal, two weeks
In short: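 Four-week-old nude mice were given PC-3 cells subcutaneously (10⁶ cells/mouse). At 400 mm³ tumour volume they were split into two groups (n = 5). Each group received test compound or vehicle (10% DMSO + 10% PEG400 + 80% saline) i.p. daily for two weeks. Caliper tumour volume and body weight were taken every 2–3 days. Tumours were harvested 12 h after the last dose.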

α1D-AR = molecular target: T2, α1D-AR (Homo sapiens, UniProt P25100); test: Western blot analysis of α1D-AR level in stably transfected HEK293 cells; assay type: cell-based; conditions: 12 h
T2 sequence (P25100 1-572): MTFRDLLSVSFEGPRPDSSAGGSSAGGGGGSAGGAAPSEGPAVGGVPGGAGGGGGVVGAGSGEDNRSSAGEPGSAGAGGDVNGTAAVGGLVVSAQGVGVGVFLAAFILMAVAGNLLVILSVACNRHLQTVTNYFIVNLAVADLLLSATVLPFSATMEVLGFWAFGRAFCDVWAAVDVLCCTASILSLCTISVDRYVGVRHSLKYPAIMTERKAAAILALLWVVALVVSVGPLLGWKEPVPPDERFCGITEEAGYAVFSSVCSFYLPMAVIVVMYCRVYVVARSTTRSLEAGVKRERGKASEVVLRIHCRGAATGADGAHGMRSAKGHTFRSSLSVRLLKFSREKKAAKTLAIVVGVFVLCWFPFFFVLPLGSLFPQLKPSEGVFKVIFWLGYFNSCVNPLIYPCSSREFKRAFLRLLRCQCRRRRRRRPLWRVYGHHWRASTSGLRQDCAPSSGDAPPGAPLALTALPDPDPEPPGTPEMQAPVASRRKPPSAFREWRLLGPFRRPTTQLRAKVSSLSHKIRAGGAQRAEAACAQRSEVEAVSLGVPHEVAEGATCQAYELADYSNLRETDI

α1B-AR = molecular target: T3, α1B-AR (Homo sapiens, UniProt P35368); test: Western blot analysis of α1B-AR level in stably transfected HEK293 cells; assay type: cell-based; conditions: 12 h
T3 sequence (P35368 1-520): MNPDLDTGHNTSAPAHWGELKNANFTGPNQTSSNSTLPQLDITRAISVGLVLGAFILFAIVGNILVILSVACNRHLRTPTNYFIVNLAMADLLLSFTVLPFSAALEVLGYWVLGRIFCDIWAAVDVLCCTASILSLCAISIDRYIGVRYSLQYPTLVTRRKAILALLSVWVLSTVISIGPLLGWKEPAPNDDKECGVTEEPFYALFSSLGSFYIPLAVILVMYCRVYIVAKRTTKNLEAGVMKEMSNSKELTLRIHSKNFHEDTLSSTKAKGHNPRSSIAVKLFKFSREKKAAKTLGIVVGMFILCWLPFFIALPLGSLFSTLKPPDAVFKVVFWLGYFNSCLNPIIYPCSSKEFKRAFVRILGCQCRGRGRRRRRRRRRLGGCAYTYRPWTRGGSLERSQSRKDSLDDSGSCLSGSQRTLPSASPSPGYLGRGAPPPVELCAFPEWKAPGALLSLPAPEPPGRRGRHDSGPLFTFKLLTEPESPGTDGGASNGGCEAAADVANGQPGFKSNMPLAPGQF

Row | DC50 (α1A-AR) | effect on α1A-AR level (Western blot, in words) (α1A-AR) | IC50 (PC-3 cells) [µM] | SMILES | antiproliferation activity on PC-3 cells (in words) (PC-3 cells) | also measured
1 | ~4.32 µM |  |  | COc1cc2nc(N3CCN(C(=O)c4cn(CCOCC(=O)Nc5cccc6c5C(=O)N(C5CCC(=O)NC5=O)C6=O)nn4)CC3)nc(N)c2cc1OC (centres unmarked) [Compound 9a, 2-(2-(4-(4-(4-Amino-6,7-dimethoxyquinazolin-2-yl)piperazine-1-carbonyl)-1H-1,2,3-triazol-1-yl)ethoxy)-N-(2-(2,6-dioxopiperidin-3-yl)-1,3-dioxoisoindolin-4-yl)acetamide] | concentration-dependent antiproliferation activities | 
2 |  | did not show too much effect |  | COc1cc2nc(N3CCN(C(=O)c4cn(CCOCCOCC(=O)Nc5cccc6c5C(=O)N(C5CCC(=O)NC5=O)C6=O)nn4)CC3)nc(N)c2cc1OC (centres unmarked) [Compound 9b, 2-(2-(2-(4-(4-(4-Amino-6,7-dimethoxyquinazolin-2-yl)piperazine-1-carbonyl)-1H-1,2,3-triazol-1-yl)ethoxy)ethoxy)-N-(2-(2,6-dioxopiperidin-3-yl)-1,3-dioxoisoindolin-4-yl)acetamide] | much less influence | 
3 | ~2.86 µM and 2.86 µM |  | 6.12 | COc1cc2nc(N3CCN(C(=O)c4cn(CCOCCOCCOCC(=O)Nc5cccc6c5C(=O)N(C5CCC(=O)NC5=O)C6=O)nn4)CC3)nc(N)c2cc1OC (centres unmarked) [Compound 9c, 2-(2-(2-(2-(4-(4-(4-Amino-6,7-dimethoxyquinazolin-2-yl)piperazine-1-carbonyl)-1H-1,2,3-triazol-1-yl)ethoxy)ethoxy)ethoxy)-N-(2-(2,6-dioxopiperidin-3-yl)-1,3-dioxoisoindolin-4-yl)acetamide] | concentration-dependent antiproliferation activities | average tumor size and mass vs vehicle-treated group (in words) [1]: noticeably decreased; body weight (in words) ([1]; nude mice): without noticeable loss of body weight; effect on tumor growth (in words) ([1]; nude mice with PC-3 xenografts): significant antitumor effect; also recorded: significant suppression of tumor growth; Dmax (α1A-AR; HEK293, read-out: maximal level of degradation (Dmax) of α1A-AR): 94%; time for α1A-AR level to recover to basal level after washout (α1A-AR; after 12 h pretreatment with 10 μmol/L, cells washed thoroughly): approximately 24 h; α1A-AR degradation after bortezomib pretreatment (in words) (α1A-AR; pretreatment of cells using bortezomib for more than 7 h): could no longer trigger the degradation; influence on α1D-AR level (in words) (α1D-AR): slight influence; degradation activity for α1B-AR (in words) (α1B-AR): no degradation activity
4 |  | incapable of inducing α1A-AR degradation |  | COc1cc2nc(N3CCN(C(=O)c4cn(CCOCCOCCOCC(=O)Nc5cccc6c5C(=O)N(C5CCC(=O)N(C)C5=O)C6=O)nn4)CC3)nc(N)c2cc1OC (centres unmarked) [Compound 11, 2-(2-(2-(2-(4-(4-(4-Amino-6,7-dimethoxyquinazolin-2-yl)piperazine-1-carbonyl)-1H-1,2,3-triazol-1-yl)ethoxy)ethoxy)ethoxy)-N-(2-(1-methyl-2,6-dioxopiperidin-3-yl)-1,3-dioxoisoindolin4-yl)acetamide] |  | 
5 |  |  | 11.7 | COc1cc2nc(N3CCN(C(=O)c4ccco4)CC3)nc(N)c2cc1OC [Prazosin, prazosin, reference compound] |  | 
